Screening results: PubChem BioAssay, several laboratories
ATG4B inh: ATG4B (human) cysteine protease inhibition; inhibition, % at 8.33 µM; Q9Y4P1; ATG4B cleavage of LC3-PLA2, NBD-HPC fluorescence, 1 h; actives 0.51% (n = 340,000)
TPT1 inh: C. albicans TPT1 enzyme inhibition; recombinant caTPT1, FP RNA substrate dephosphorylation; inhibition, % at 5 µM; actives 0.81% (n = 300,000);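 active = inhibition above the mean of all tested compounds plus 3 SD, set per screening campaign, cut at about 24% in these data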;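 note: plate controls were DMSO alone for no effect and ferristatin control at 100 nM for full effect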
SENP1 FRET inh: blocks the human SENP1 SUMO protease catalytic domain; recombinant SENP1 catalytic domain, CyPet-SUMO1-YPet FRET cleavage; actives 0.21% (n = 360,000); inhibition, % at 10 µM;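 active = inhibition at least 30% at 10 µM, raw YFP signal under a set limit, fluorescence ratio 0.5 to 1.5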;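 note: 0% = enzyme with DMSO and 100% = no enzyme wells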
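material = recombinant human SENP1 catalytic domain, His6-tagged | quantity = 20 pM enzyme | reagent = 25 nM SUMO1 FRET substrate | compound dosing = 10 µM single point, 0.5% DMSO | timing = 50 min enzyme reaction, room temperature, light-protected | detection = FRET, CFP and YFP emission | control set = no-enzyme low, enzyme-DMSO high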
Rpn11 block: inhibitors of human proteasome Rpn11; human 26S proteasome, Ub4-pepOG fluorescence polarization; 20S core pre-blocked with epoxomicin; O00487; AID 588493; inhibition, % at 20 µM; actives 0.59% (n = 360,000);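 active = inhibition at 20 µM, scaled to each plate's controls, above about 33%, limit read from the data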
HNF4A DNA FP: change in binding of human HNF4 alpha to DNA; activity change, % at 10 µM; HNF4a-FITC DNA binding, fluorescence polarization, 1 h; actives 0.3% (n = 360,000); AID 1224865; in the data active = activity change above about 30%, passing the limit was not always enough
CSN deneddyl inh: inhibitors of human CSN-mediated cullin deneddylation. Q92905. inhibition, % at 12.5 µM. AID 651999. Purified CSN, SCF-Nedd8-OG deneddylation, fluorescence polarization. actives 0.38% (n = 360,000);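 active = pattern-corrected inhibition above about 35%, with an unprinted fluorescence ratio check between 0.5 and 1.5, limit read from the data, passing the limit was not always enough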;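 note: 0% = enzyme with substrate and 100% = substrate without enzyme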
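Material: purified human Csn5 enzyme expressed in HEK293T cells / Medium: Tris buffer pH 7.5, NaCl, DTT, Tween-20, trehalose, ovalbumin / Compound dosing: 12.5 µM single point / Schedule: 90 min incubation of compound, enzyme and substrate at room temperature / Signal: fluorescence polarization of the substrate / Control set: no-enzyme wells high, enzyme-with-substrate wells low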
Rpn11 inh conf: Rpn11 inhibition confirmation, single concentration. shares compounds with Rpn11 block. purified human 26S proteasome, Ub4-pepOG fluorescence polarization; proteasome pretreated with epoxomicin. inhibition, % at 20 µM. actives 29% (n = 1,900). AID 602318
MMP-2 counter: blocks human MMP-2, flagging nonselective RPN11 hits; shares compounds with Rpn11 block; recombinant MMP-2, FRET peptide cleavage fluorescence; inhibition, % at 20 µM; actives 4% (n = 1,900); AID 602330;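 note: human MMP-2 activated beforehand with APMA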
Target sequence (P08253 whole entry, looked up): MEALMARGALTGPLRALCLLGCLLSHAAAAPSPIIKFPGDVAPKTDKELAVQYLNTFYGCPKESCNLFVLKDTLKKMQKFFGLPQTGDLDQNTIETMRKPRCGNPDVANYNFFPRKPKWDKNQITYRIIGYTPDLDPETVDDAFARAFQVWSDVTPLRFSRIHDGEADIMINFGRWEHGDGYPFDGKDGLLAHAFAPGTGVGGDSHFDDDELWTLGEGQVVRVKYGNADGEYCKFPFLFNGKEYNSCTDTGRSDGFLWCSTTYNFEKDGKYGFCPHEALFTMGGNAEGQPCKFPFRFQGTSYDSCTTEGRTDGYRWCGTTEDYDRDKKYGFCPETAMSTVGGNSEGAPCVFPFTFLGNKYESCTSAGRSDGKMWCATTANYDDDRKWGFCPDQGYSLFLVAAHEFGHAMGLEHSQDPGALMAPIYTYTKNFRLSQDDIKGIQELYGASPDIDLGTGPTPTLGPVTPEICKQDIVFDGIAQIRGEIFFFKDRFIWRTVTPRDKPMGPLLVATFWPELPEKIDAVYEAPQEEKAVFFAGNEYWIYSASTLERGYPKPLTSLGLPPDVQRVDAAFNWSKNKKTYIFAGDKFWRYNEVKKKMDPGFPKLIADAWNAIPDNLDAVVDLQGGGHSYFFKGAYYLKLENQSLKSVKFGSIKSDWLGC
Thrombin inh: blocks bovine thrombin, flagging nonselective RPN11 hits; shares compounds with Rpn11 block; bovine thrombin cleavage of Ub4-pepOG, fluorescence polarization; inhibition, % at 20 µM; actives 13% (n = 1,900); AID 602333;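 active = mean inhibition at least 40% at 20 µM, or signal 3 deviations below plate average, so some actives read negative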;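 note: plate controls were thrombin with DMSO for no effect and buffer wells lacking thrombin for full effect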
Starred values were filed as active, the others as inactive; / = no result shown; + = active, no number. Rows were chosen to be rich in hits. Some 2% of all compounds tested hit in one or more screens of this group. Cut-off read from the data, not from the text of the source, unless noted: active = inhibition above about 40%; inactive = the rest.

SMILES	ATG4B inh	TPT1 inh	SENP1 FRET inh	Rpn11 block	HNF4A DNA FP	CSN deneddyl inh	Rpn11 inh conf	MMP-2 counter	Thrombin inh
C=CCn1c(=NC(=O)c2sc3ccccc3c2Cl)sc2cc(S(N)(=O)=O)ccc21	-9	0	-5	49*	3	20	49*	-19	0
Cc1cccc(N=[N+]([O-])c2cccc(C)n2)n1	-6	/	-6	0	0	-1	/	/	/
COc1cc(-c2ccc(Nc3ccccc3C(=O)O)c(OC)c2)ccc1Nc1ccccc1C(=O)O	33	/	-4	48*	-29	46	41*	72*	-29
CCC(=O)N(Cc1ccco1)c1nc(-c2ccccc2)cs1	-7	-4	-1	-3	-3	-2	/	/	/
Cc1nc(N2CCNCC2)c2c3c(sc2n1)CCCC3	1	3	2	-2	-2	2	/	/	/
COc1cc(/C=C2\SC(N3CCC(C)CC3)=NC2=O)ccc1O	-5	8	63*	65*	13	19	34	-15	28
O=C(Nc1cc(C(F)(F)F)ccc1-n1cncn1)c1ccc(F)cc1Cl	-2	/	2	0	13	-3	/	/	/
Cc1cc(C)nc(N/N=C/c2ccccc2OCc2ccc([N+](=O)[O-])cc2)n1	-7	-3	-6	-4	-1	0	/	/	/
COc1cccc(/C=N/NC(=O)c2c(C)nc3ccc(Cl)cn23)c1O	-4	13	-19	52*	5	9	37	-66	-5
CNc1ccc2nnc(C(F)(F)C(F)(F)C(F)(F)F)n2n1	-4	6	1	106*	99	-10	-5	29	-15
CCN(CC)CCOC(=O)c1cc(Cl)c(N)cc1OC	4	3	0	-6	-4	-3	/	/	/
N#Cc1c(C(F)(F)F)cc(-c2ccco2)nc1SCc1ccncc1	7	23	41	54*	13	25	29	-14	18
COc1ccc2cc(C(C)C(=O)O)ccc2c1 (stereo not given)	-7	-3	2	-1	/	-4	/	/	/
COCCN(C(=O)CCN1C(=O)C2CC=CCC2C1=O)c1c(N)n(CC(C)C)c(=O)[nH]c1=O (stereo not given)	-37	/	-6	-3	-1	2	/	/	/
O=C1c2ccccc2-c2onc3c(N4CCN(CCO)CC4)cc(N4CCN(C(=O)c5ccco5)CC4)c1c23	27	-11	32*	49*	5	8	+	-92	+
O=C(CSc1ncn[nH]1)N1N=C2/C(=C/c3ccccc3)CCCC2C1c1ccccc1 (stereo not given)	-5	-2	0	11	0	1	/	/	/
CCOC(=O)c1c(NC(=O)CSc2nc3cccnc3n2C)sc(C(C)=O)c1C	-7	8	18	35*	7	3	21	-23	-5
CC(=O)c1sc2nc(CSc3nncn3C)[nH]c(=O)c2c1C	8	6	14	44*	1	-1	4	-74	8
Nc1c(C=C2C=CC(=O)C=C2)c(=O)nc2sc(CC(=O)N3CCCC3)nn12	7	4	-52	-2	0	3	/	/	/
Cn1cc(S(=O)(=O)CC(=O)N2CCCc3ccccc32)c2ccccc21	-20	0	2	70*	13	0	-3	-28	-4
CCOC(=O)C1=C(CC)OC(N)=C(C#N)C1c1cccs1 (stereo not given)	-4	-17	-14	0	3	2	/	/	/
Cc1cccc(C)c1-n1nnnc1C1(C)CCC(=O)N1Cc1cccnc1 (stereo not given)	/	/	4	/	-1	2	/	/	/
CCCCc1cc(=O)oc2cc(C)cc(OCC(=O)Nc3cccnc3)c12	-11	0	0	70*	-9	20	18	-10	-9
CC(C)c1ccc(NC(=O)C(c2ccccc2)N(Cc2ccco2)C(=O)CC2NC(=O)NC2=O)cc1 (stereo not given)	-8	0	1	-2	1	-2	/	/	/
COCCN(C(=O)COC(=O)c1c(-c2ccccc2)noc1C)c1c(N)n(Cc2ccccc2)c(=O)[nH]c1=O	-6	-2	-1	-1	1	4	/	/	/
SMILES	ATG4B inh	TPT1 inh	SENP1 FRET inh	Rpn11 block	HNF4A DNA FP	CSN deneddyl inh	Rpn11 inh conf	MMP-2 counter	Thrombin inh
COc1cccc(CNC(=O)COC(=O)/C=C/c2ccc(SC)cc2)c1	15	/	1	-9	1	-3	/	/	/
Cc1ccc2nc(C)cc(Nc3ccc([N+](=O)[O-])cc3)c2c1	13	3	-36	45*	5	4	34	-10	-5
COc1ccccc1NC(=O)c1ccc(CSc2ncccn2)cc1	/	-2	/	/	/	/	/	/	/
COc1cc(Nc2cccc(-c3ccccc3)n2)cc(OC)c1OC	/	/	1	-8	4	-5	/	/	/
CC/C(=N/Nc1cccc(Cl)c1)c1cnnc(SC)n1	-9	5	-7	56*	15	5	4	0	-23
COc1ccc(NC(=O)C[C@H]2C(=O)N(C3CCCCC3)C[C@@H]2c2ccc(OC)cc2)cc1	/	/	1	0	-1	0	/	/	/
CC(=O)N(c1ccc2oc(=O)sc2c1)S(=O)(=O)c1cccc2cccnc12	-1	-4	2	85*	31*	3	8	19	-9
Cc1c2c(=O)n(-c3nc4ccccc4s3)nc-2cc(O)n1Cc1ccccc1	2	/	0	41*	-7	11	6	-14	6
O=C(c1ccco1)N1CCN(c2ncnc3c(-c4ccccc4)nsc23)CC1	-6	-2	-5	102*	-27	5	5	-6	-4
CCOC(=O)c1sc(N2C(=O)C(O)=C(C(=O)c3ccco3)C2c2cccc(Cl)c2)nc1C (stereo not given)	/	8	-55	55*	4	2	15	39	5
CCOC(=O)C1(CC2CC2)CCN(S(=O)(=O)/C=C/c2ccccc2)CC1	17	2	0	0	-3	2	/	/	/
CC(C)Cc1cc(-c2ccco2)c(C#N)c(N)n1	-3	-4	-27	60*	6	19	-6	-9	-6
COc1cc(OC)cc(C2=Cc3ccccc3C(CC(C)=O)N2c2ccc(-c3cncnc3)cc2)c1 (stereo not given)	/	/	-5	/	-1	-3	/	/	/
